# The source made the active and inactive calls. The rule behind the calls is not given here.
# Columns and labels:
# [1] = Half life in ICR mouse at 2 mg/kg, iv measured up to 24 hrs by LC-MS/MS analysis; assay type: ADME, organism-based; conditions: in vivo
# [2] = Clearance in ICR mouse at 2 mg/kg, iv measured up to 24 hrs by LC-MS/MS analysis; assay type: ADME, organism-based; conditions: in vivo
# [3] = Volume of distribution at steady state in ICR mouse at 2 mg/kg, iv measured up to 24 hrs by LC-MS/MS analysis; assay type: ADME, organism-based; conditions: in vivo, read-out: Vdss
# [4] = AUC (0 to inf) in ICR mouse at 2 mg/kg, iv measured up to 24 hrs by LC-MS/MS analysis; assay type: ADME, organism-based; set-up: route intravenous, dose 2 mg/kg, time <=24; conditions: in vivo; for AUC(0-inf): ICR
# [5] = Half life in ICR mouse at 10 mg/kg, po measured up to 24 hrs by LC-MS/MS analysis; assay type: ADME, organism-based; conditions: in vivo
# [6] = Cmax in ICR mouse at 10 mg/kg, po measured up to 24 hrs by LC-MS/MS analysis; assay type: ADME, organism-based; set-up: route oral, dose 10 mg/kg, time <=24; conditions: in vivo
# [7] = Tmax in ICR mouse at 10 mg/kg, po measured up to 24 hrs by LC-MS/MS analysis; assay type: ADME, organism-based; conditions: in vivo
# [8] = AUC (0 to inf) in ICR mouse at 10 mg/kg, po measured up to 24 hrs by LC-MS/MS analysis; assay type: ADME, organism-based; set-up: route oral, dose 10 mg/kg, time <=24; conditions: in vivo
# [9] = Oral bioavailability in ICR mouse at 10 mg/kg measured up to 24 hrs by LC-MS/MS analysis; assay type: ADME, organism-based; conditions: in vivo
# [10] = Effect on MYCN protein expression level in human SKNBE2 cells assessed as fold change at 1 uM incubated for 24 hrs by Western blot analysis relative to control; assay type: functional, SK-N-BE(2)
# Outline: (§1)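 Cells treated with compound at various concentrations for 24 h, then washed in PBS, lysed in Laemmli buffer and boiled 10 min. Lysates run on SDS-PAGE, transferred to PVDF and probed with antibodies, then AP- or HRP-conjugated secondaries with chemiluminescent detection. Loading control β-actin. NCI-H82 grown in RPMI1640 and SK-N-BE(2) in MEM, each with 10% FBS. Relative levels quantified from triplicate experiments.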
# [11] = target: T1, Aurora kinase A (Homo sapiens) (UniProt O14965); assay: Inhibition of recombinant GST-tagged N-terminal truncated human Aurora A (123 to 401 residues) expressed in Sf9 insect cell using tetra-LRRASLG peptide as substrate at 100 nM incubated for 120 mins by Kinase-Glo plus luminescent kinase assay relative to control
# T1 sequence (whole entry): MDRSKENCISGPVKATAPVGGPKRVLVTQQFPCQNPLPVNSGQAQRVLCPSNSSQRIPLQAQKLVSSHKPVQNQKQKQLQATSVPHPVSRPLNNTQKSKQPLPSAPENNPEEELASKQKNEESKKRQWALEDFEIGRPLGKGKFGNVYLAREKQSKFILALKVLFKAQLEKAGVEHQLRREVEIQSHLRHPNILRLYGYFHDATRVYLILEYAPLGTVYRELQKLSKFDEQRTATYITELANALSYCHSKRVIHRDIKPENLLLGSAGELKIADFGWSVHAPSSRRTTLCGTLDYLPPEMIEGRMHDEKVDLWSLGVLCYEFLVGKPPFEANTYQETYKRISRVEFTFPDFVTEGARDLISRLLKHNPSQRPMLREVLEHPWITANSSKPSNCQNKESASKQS
# NCI-H446 [12] = assay: Anti-tumor activity against human NCI-H446 cells xenografted in athymic nu/nu nude mouse assessed as reduction in tumor volume at 50 to 100 mg/kg, po administered at 5 on-2-off for 2 to 4 weeks; assay type: functional, organism-based; conditions: dose 50-100 mg/kg, time 2-4 weeks
# Outline: (§2)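 Male athymic nu/nu mice, 6 weeks old, inoculated subcutaneously with 1 × 10⁶ NCI-H446 cells in saline with 50% Matrigel. Dosing IV or oral, vehicle 5% dimethylacetamide/95% PEG400, on a 5-on-2-off schedule for 2–4 weeks once tumors reached ≥200 mm³. Caliper volume = length × width²/2; tumors and body weight measured at least twice weekly. ANOVA with Student–Newman–Keuls, P < 0.05.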
# [13] = Toxicity in athymic nu/nu nude mouse xenografted with NCI-H446 cells assessed as reduction in body weight at 50 to 100 mg/kg, po administered at 5 on-2-off for 2 to 4 weeks relative to control; assay type: organism-based; set-up: scale not given: the % may be the effect or the level left; conditions: in vivo, dose lower 50 mg/kg, time lower 2 weeks, dose upper 100 mg/kg, time upper 4 weeks; outline: as §2
# [14] = Effect on cMYC protein expression level in human NCI-H82 cells assessed as fold change at 1 uM incubated for 24 hrs by Western blot analysis relative to control; assay type: functional; outline: as §1
# NCI-H82 [15] = assay: Growth inhibition of human NCI-H82 cells assessed as reduction in cell viability after 72 hrs by PrestoBlue Cell Viability assay; assay type: functional, cell-based; conditions: NCI-H82, 72 h
# Outline: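 Cells seeded at 5000–10,000 per well, grown 24 h in RPMI1640 with 10% FBS and antibiotics, then exposed to compound at 0–10 μM for 72 h. Viability read by PrestoBlue fluorescence. IC50 from triplicate eight-point titration.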
# NCI-H82 [16] = assay: Induction of cell cycle arrest in human NCI-H82 cells at 1 uM after 24 hrs by Propidium iodide staining based flow cytometric analysis; assay type: functional
# SK-N-BE(2) [17] = assay: Growth inhibition of human SKNBE2 cells assessed as reduction in cell viability after 24 hrs by PrestoBlue Cell Viability assay; conditions: SKNBE2, 24 h
# [18] = target: Aurora kinase B (Homo sapiens) (UniProt Q96GD4); assay: Inhibition of Aurora B phosphorylation in human NCI-H82 cells assessed as reduction in phosphorylation at Thr 232 residue at 50 to 1000 nM after 24 hrs by Western blot analysis; assay type: cell-based; conditions: dose 50-1000 nM; outline: as §1
# NCI-H82 [19] = assay: Inhibition of Histone H3 phosphorylation in human NCI-H82 cells assessed as reduction in phosphorylation at Ser 10 residue at 50 to 1000 nM after 24 hrs by Western blot analysis; assay type: cell-based; conditions: dose 50-1000 nM; outline: as §1
# [20] = target: Aurora kinase B (Homo sapiens) (UniProt Q96GD4); assay: Inhibition of Aurora B phosphorylation in human SKNBE2 cells assessed as reduction in phosphorylation at Thr 232 residue at 50 to 1000 nM after 24 hrs by Western blot analysis; assay type: cell-based; conditions: dose 50-1000 nM; outline: as §1
# SKNBE2 = assay: Inhibition of Histone H3 phosphorylation in human SKNBE2cells assessed as reduction in phosphorylation at Ser 10 residue at 50 to 1000 nM after 24 hrs by Western blot analysis; conditions: dose 50-1000 nM; outline: as §1
# NCI-H82 [21] = assay: Down regulation of Cyclin B1 expression in human NCI-H82 cells at 50 to 1000 nM after 24 hrs by Western blot analysis; assay type: functional, cell-based; conditions: dose 50-1000 nM; outline: as §1
# SK-N-BE(2) [22] = assay: Down regulation of Cyclin B1 expression in human SKNBE2 cells at 50 to 1000 nM after 24 hrs by Western blot analysis; assay type: functional, cell-based; conditions: dose 50-1000 nM; outline: as §1
# NCI-H446 [23] = assay: Induction of apoptosis in human NCI-H446 cells xenografted in athymic nu/nu nude mouse assessed as increase in cleaved PARP1 protein expression level at 100 mg/kg, po measured up to 24 hrs by Western blot analysis; conditions: time hrs <=24
# [24] = Inhibition of Histone H3 phosphorylation in human NCI-H446 cells xenografted in assessed as reduction in phosphorylation at Ser 10 residue at 100 mg/kg, po measured upto 8 hrs by western blot analysis relative to control
# Chain of Aurora kinase B (Homo sapiens) (Q96GD4 whole entry): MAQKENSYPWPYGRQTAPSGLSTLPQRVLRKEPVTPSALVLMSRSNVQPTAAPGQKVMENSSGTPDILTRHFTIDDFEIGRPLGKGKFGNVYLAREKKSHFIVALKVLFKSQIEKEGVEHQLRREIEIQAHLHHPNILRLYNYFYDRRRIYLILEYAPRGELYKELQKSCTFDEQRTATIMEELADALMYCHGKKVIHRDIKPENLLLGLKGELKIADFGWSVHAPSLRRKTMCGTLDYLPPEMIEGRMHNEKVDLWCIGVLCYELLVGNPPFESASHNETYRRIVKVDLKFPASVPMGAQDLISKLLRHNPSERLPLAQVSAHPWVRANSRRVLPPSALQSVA
smiles,measurement,setting,value
CCN1CCN(c2cc(Nc3cc(C)nn3C(=O)C(C)(C)C)nc(N[C@H]3CCN(C(=O)c4ccc(Cl)cc4F)C3)n2)CC1,half-life,[1],5.5 h
same,clearance,[2],73.3 mL/min/kg
same,Vd,[3],18.8 L/kg
same,AUC(0-inf),[4],401 ng·h/mL
same,half-life,[5],2.2 h
same,Cmax,[6],36.1 ng/mL
same,Tmax,[7],1.4 h
same,AUC(0-inf),[8],157 ng·h/mL
same,bioavailability,[9],7.8%
CCN1CCN(c2cc(Nc3cc(C)[nH]n3)nc(N[C@H]3CCN(C(=O)c4cccc(Cl)c4F)C3)n2)CC1,fold change (FC),[10],0.741
CCN1CCN(c2cc(Nc3cc(C)[nH]n3)nc(N[C@H]3CCN(S(=O)(=O)c4ccc(Cl)cc4F)C3)n2)CC1,inhibition,[11],< 50%
CCOC(=O)n1nc(C)cc1Nc1cc(N2CCN(CC)CC2)nc(N[C@H]2CCN(C(=O)c3ccc(Cl)cc3F)C2)n1,half-life,[1],5.8 h
same,clearance,[2],20 mL/min/kg
same,Vd,[3],2.8 L/kg
same,AUC(0-inf),[4],1480 ng·h/mL
same,half-life,[5],2.7 h
same,Cmax,[6],1090 ng/mL
same,Tmax,[7],0.3 h
same,AUC(0-inf),[8],4050 ng·h/mL
same,bioavailability,[9],54.5%
same,Activity,NCI-H446 [12],Dose-Dependent Effect
same,Activity,[13],< 5%
Cc1cc(Nc2cc(N3CC(N(C)C)C3)nc(N[C@H]3CCN(C(=O)c4cccc(Cl)c4F)C3)n2)n[nH]1,fold change (FC),[14],1.084
same,fold change (FC),[10],0.754
CCN1CCN(c2cc(Nc3cc(C)[nH]n3)nc(N[C@H]3CCN(C(=O)c4cc(F)c(Cl)c(F)c4)C3)n2)CC1,inhibition,[11],< 50%
CCN(CCCOc1ccc2c(Nc3cc(CC(=O)Nc4cccc(F)c4)[nH]n3)ncnc2c1)CCOP(=O)(O)O [BARASERTIB],IC50,NCI-H82 [15],1 nM
same,Activity,NCI-H82 [16],Active
same,IC50,SK-N-BE(2) [17],1 nM
CCC(=O)n1nc(Nc2cc(N3CCN(CC)CC3)nc(N[C@H]3CCN(C(=O)c4ccc(Cl)cc4F)C3)n2)cc1C,half-life,[1],1 h
same,Vd,[3],0.9 L/kg
same,AUC,[4]; 24 h,351 ng·h/mL
same,half-life,[5],1.9 h
same,Cmax,[6],114 ng/mL
same,Tmax,[7],0.4 h
same,AUC(0-inf),[8],243 ng·h/mL
Cc1cc(Nc2cc(N(C)CCN(C)C)nc(N[C@H]3CCN(C(=O)c4cccc(Cl)c4F)C3)n2)n[nH]1,fold change (FC),[14],0.911
same,fold change (FC),[10],0.805
CCN1CCN(c2cc(Nc3cc(C)[nH]n3)nc(N[C@H]3CCN(C(=O)c4cc(F)c(F)cc4F)C3)n2)CC1,inhibition,[11],< 50%
CCN1CCN(C(=O)Cc2ccc(Nc3ncc(F)c(Nc4ccc(C(=O)Nc5ccccc5Cl)cc4)n3)cc2)CC1,IC50,NCI-H82 [15],1 nM
same,IC50,SK-N-BE(2) [17],1 nM
CCN1CCN(c2cc(Nc3cc(C)nn3C(=O)OC(C)(C)C)nc(N[C@H]3CCN(C(=O)c4ccc(Cl)cc4F)C3)n2)CC1,half-life,[1],5 h
same,clearance,[2],38 mL/min/kg
same,Vd,[3],4.9 L/kg
same,AUC(0-inf),[4],780 ng·h/mL
same,half-life,[5],3.3 h
same,Cmax,[6],690 ng/mL
same,Tmax,[7],0.5 h
same,AUC(0-inf),[8],1130 ng·h/mL
same,bioavailability,[9],28.9%
CCOC(=O)n1nc(Nc2cc(N3CCN(CC)CC3)nc(N[C@H]3CCN(C(=O)c4ccc(Cl)cc4F)C3)n2)cc1C,half-life,[5],2.3 h
same,Cmax,[6],274 ng/mL
same,Tmax,[7],0.4 h
same,AUC(0-inf),[8],961 ng·h/mL
Cc1cc(Nc2cc(N3CCN(C)CC3)nc(N[C@H]3CCN(C(=O)c4cccc(Cl)c4F)C3)n2)n[nH]1,fold change (FC),[14],0.843
same,fold change (FC),[10],0.815
CCN1CCN(c2cc(Nc3cc(C)[nH]n3)nc(N[C@H]3CCN(C(=O)c4ccc(C(F)(F)F)cc4F)C3)n2)CC1,inhibition,[11],< 50%
CCN1CCN(c2cc(Nc3cc(C)[nH]n3)nc(N[C@H]3CCN(C(=O)c4ccccc4)C3)n2)CC1,fold change (FC),[14],0.93
same,fold change (FC),[10],0.919
CCN1CCN(c2cc(Nc3cc(C)[nH]n3)nc(N[C@H]3CCN(C(=O)c4ccc(Cl)nc4F)C3)n2)CC1,inhibition,[11],< 50%
COc1cc(Nc2ncc3c(n2)-c2ccc(Cl)cc2C(c2c(F)cccc2OC)=NC3)ccc1C(=O)O [ALISERTIB],inhibition,[18],Dose-Dependent Effect
same,inhibition,NCI-H82 [19],Active
same,inhibition,[20],Dose-Dependent Effect
same,inhibition,SKNBE2,Active
same,Activity,NCI-H82 [21],Active
same,Activity,SK-N-BE(2) [22],Active
same,Activity,NCI-H446 [23],Active
same,inhibition in vivo at 100 mg/kg,[24],> 90%
Cc1cc(Nc2cc(N3CC[C@H](N(C)C)C3)nc(N[C@H]3CCN(C(=O)c4cccc(Cl)c4F)C3)n2)n[nH]1,fold change (FC),[14],0.996
same,fold change (FC),[10],0.809

# Reference: ChEMBL document CHEMBL5033992, “Discovery and Synthesis of a Pyrimidine-Based Aurora Kinase Inhibitor to Reduce Levels of MYC Oncoproteins” (J Med Chem, 2021)
